One test deals with MDA231. As to the kind of experiment: Inhibition of lipoxygenase in human MDA231 cells. It is filed as cell-based.
Test [1] has as its target Receptor tyrosine-protein kinase erbB-2 (Homo sapiens) (UniProt P04626). Put plainly: Inhibition of HER2 at 1 uM.
Test [2] addresses Cyclin-dependent kinase 1/cyclin B1 (Homo sapiens) (UniProt P06493+P14635). Put plainly: Inhibition of CDK1/cyclin B at 1 uM. The class given is protein-complex assay.
Test [3] deals with Epithelial discoidin domain-containing receptor 1 (Homo sapiens) (UniProt Q08345). As to the kind of experiment: Inhibition of DDR1 at 1 uM.
The nature of test [4]: Antiinvasive activity in human MDA231 cells at 10 uM after 48 hrs by Matrigel matrix assay. The class given is functional, MDA-MB-231. Put shortly:
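Serum-starved MDA-231 cells (30,000) placed with or without compound (10 μM) in the upper compartment of 8-µm Matrigel-coated Boyden chambers. Lower compartment held DMEM 0.2% BSA with 10% serum. Invasion ran 48 h, then invaded cells were fixed, stained and counted under a 40× objective. DMSO normalized to 0% inhibition. Mean ± SD, five experiments.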

Test [5] concerns the target Tyrosine-protein kinase receptor Tie-1 (Homo sapiens) (UniProt P35590). Put plainly: Inhibition of TIE1 at 1 uM.
The target of test [6] is Vascular endothelial growth factor receptor 2 (Homo sapiens) (UniProt P35968). As to the kind of experiment: Inhibition of VEGFR2 at 1 uM.
The test system of test [7] is MDA-MB-231. Put plainly: Inhibition of free radical generation in human MDA231 cells by CM-H2DCFDA based fluorometric analysis. It is filed as functional, cell-based.
Test [8] has as its target Tyrosine-protein kinase ABL1 (Homo sapiens) (UniProt P00519). Put plainly: Inhibition of ABL1 at 1 uM.
Test [9] addresses Insulin-like growth factor 1 receptor (Homo sapiens) (UniProt P08069). Put plainly: Inhibition of IGF1R at 1 uM.
Test [10] deals with Serine/threonine-protein kinase pim-1 (Homo sapiens) (UniProt P11309). As to the kind of experiment: Inhibition of PIM1 at 1 uM.
For test [11], the target named is T1, Serine/threonine-protein kinase Sgk3 (Homo sapiens) (UniProt Q96BR1).
T1 sequence (whole entry): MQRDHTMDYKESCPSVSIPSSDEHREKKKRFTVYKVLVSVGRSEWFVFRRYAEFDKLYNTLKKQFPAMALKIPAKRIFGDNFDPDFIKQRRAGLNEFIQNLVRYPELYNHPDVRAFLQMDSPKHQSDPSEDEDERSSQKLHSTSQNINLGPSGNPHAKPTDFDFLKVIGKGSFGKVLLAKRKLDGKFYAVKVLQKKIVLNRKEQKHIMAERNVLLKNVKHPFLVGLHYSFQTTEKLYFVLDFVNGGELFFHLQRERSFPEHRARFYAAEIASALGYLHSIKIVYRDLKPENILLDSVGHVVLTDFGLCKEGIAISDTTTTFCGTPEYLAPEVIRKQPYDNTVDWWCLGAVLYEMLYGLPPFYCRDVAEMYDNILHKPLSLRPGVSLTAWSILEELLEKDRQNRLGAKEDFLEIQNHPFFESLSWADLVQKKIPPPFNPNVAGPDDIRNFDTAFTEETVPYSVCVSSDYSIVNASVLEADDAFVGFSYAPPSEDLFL
As to the kind of experiment: Inhibition of SGK3 at 1 uM.

Test [12] addresses Tyrosine-protein kinase Yes (Homo sapiens) (UniProt P07947). As to the kind of experiment: Inhibition of YES1 at 1 uM.
Test [13] addresses T2, Serine/threonine-protein kinase PLK4 (Homo sapiens) (UniProt O00444).
T2 sequence (whole entry): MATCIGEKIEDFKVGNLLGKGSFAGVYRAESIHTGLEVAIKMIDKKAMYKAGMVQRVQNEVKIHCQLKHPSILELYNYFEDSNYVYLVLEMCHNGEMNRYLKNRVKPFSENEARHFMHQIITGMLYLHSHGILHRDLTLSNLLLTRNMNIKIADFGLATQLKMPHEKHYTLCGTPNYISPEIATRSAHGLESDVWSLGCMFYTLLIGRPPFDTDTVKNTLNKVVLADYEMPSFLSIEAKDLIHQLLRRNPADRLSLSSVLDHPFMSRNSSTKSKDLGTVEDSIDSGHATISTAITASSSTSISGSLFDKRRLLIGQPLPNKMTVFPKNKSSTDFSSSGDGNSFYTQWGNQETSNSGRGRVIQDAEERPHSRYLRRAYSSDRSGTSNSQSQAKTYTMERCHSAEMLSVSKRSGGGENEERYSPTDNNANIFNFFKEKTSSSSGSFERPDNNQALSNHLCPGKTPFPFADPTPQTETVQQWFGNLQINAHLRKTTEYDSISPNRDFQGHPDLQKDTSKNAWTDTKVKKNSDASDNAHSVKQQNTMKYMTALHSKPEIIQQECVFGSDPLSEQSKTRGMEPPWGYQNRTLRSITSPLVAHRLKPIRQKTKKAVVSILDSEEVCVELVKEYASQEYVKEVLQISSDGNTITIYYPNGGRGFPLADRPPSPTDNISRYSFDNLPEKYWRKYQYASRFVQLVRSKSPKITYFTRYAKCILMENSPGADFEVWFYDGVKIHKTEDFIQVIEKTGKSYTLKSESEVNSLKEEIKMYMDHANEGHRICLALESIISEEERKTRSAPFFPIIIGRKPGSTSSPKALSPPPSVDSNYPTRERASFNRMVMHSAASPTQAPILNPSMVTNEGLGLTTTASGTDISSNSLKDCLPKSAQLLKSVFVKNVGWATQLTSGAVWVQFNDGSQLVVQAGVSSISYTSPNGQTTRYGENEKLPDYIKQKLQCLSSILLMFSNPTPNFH
Put plainly: Inhibition of PLK4 at 1 uM.

For test [14], the target named is BDNF/NT-3 growth factors receptor (Homo sapiens) (UniProt Q16620). As to the kind of experiment: Inhibition of TRKB at 1 uM.
Test [15] has as its system MDA-MB-231. Put plainly: Cytotoxicity against human MDA231 cells at 10 uM. The class given is functional, cell-based.
For test [16], the target named is Hepatocyte growth factor receptor (Homo sapiens) (UniProt P08581). As to the kind of experiment: Inhibition of MET at 1 uM.

Active and inactive are the calls of the source. No cut-off for these calls is given here.

For orientation: inhibition means the share of the control response that was lost under treatment.

Sequence of Vascular endothelial growth factor receptor 2 (Homo sapiens) (P35968 whole entry): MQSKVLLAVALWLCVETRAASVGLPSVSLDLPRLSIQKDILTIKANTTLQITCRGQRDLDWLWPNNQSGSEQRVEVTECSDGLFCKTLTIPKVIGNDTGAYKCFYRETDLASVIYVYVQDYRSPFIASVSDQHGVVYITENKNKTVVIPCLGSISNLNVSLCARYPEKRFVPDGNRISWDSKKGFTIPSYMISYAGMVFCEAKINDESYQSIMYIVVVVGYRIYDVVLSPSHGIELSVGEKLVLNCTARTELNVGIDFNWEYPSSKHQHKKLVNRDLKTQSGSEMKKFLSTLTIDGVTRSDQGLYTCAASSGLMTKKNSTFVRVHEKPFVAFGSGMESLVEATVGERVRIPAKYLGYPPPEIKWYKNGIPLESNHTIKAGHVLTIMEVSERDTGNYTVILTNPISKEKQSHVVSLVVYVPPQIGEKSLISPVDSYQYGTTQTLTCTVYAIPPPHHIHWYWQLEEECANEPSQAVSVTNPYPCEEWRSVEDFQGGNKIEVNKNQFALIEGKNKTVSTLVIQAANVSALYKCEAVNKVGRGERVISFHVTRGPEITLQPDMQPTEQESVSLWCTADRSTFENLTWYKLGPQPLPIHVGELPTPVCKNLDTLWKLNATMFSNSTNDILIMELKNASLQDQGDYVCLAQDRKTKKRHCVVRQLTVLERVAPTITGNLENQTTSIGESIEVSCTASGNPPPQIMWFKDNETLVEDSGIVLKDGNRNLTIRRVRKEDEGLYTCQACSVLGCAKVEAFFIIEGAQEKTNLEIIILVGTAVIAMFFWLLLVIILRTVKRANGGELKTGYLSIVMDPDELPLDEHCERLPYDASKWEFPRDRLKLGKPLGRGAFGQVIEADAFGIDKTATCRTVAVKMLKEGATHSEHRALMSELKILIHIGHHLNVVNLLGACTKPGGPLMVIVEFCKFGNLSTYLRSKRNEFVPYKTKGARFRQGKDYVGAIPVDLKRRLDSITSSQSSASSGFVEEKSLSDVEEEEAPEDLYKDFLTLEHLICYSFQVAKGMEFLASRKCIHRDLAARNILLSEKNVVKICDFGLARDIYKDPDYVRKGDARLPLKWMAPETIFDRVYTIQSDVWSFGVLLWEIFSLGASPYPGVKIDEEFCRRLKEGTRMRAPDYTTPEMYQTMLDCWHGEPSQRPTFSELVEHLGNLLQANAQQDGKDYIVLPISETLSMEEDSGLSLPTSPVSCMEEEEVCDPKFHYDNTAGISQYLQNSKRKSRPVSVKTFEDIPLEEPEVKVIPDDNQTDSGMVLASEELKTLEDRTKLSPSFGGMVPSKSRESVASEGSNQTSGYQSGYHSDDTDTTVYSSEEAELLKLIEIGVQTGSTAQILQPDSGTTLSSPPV
Sequence of BDNF/NT-3 growth factors receptor (Homo sapiens) (Q16620 32-822 limits assumed): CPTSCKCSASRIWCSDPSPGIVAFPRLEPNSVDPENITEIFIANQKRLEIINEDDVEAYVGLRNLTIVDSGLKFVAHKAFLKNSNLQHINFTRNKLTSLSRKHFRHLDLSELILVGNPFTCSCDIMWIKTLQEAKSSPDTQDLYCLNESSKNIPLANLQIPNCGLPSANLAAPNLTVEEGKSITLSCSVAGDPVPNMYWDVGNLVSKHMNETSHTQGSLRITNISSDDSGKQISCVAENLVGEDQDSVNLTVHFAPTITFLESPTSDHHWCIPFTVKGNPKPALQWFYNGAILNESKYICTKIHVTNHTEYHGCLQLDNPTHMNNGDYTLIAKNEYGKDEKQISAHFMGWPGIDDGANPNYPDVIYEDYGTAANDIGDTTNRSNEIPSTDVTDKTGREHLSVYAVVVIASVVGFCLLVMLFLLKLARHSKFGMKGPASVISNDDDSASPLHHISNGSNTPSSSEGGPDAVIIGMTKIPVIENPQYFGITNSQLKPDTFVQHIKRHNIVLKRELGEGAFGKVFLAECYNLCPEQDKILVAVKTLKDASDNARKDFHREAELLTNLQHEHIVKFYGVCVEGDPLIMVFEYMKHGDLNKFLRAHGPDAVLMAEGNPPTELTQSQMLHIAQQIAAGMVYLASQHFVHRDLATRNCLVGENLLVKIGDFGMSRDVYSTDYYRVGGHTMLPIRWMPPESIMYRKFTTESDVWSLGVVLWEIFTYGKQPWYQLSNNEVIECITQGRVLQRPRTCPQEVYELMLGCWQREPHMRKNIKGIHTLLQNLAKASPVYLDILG
Sequence of Cyclin-dependent kinase 1/cyclin B1 (Homo sapiens) (P06493 whole entry, looked up, the tested form may be a part): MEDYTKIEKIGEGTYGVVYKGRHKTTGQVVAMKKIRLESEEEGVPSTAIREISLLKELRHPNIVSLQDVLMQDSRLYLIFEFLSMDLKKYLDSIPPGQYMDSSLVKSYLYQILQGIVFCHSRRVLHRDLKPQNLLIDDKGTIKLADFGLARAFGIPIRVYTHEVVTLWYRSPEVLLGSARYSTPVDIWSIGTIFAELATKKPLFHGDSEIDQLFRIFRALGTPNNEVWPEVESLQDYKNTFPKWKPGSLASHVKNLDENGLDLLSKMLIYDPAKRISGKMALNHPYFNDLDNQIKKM
Sequence of Cyclin-dependent kinase 1/cyclin B1 (Homo sapiens) (P14635 whole entry, looked up, the tested form may be a part): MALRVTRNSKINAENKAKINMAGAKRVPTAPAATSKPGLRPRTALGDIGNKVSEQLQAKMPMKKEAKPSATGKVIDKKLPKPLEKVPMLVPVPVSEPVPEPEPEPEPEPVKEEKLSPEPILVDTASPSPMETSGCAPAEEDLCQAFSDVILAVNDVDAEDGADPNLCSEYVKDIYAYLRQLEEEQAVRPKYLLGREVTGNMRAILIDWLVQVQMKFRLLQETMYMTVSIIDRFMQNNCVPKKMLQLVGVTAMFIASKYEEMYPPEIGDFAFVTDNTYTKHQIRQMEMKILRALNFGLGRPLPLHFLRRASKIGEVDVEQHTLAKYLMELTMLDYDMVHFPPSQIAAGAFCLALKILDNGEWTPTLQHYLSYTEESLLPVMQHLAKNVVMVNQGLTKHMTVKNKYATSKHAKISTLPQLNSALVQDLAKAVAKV
Sequence of Epithelial discoidin domain-containing receptor 1 (Homo sapiens) (Q08345 whole entry, the tested form may be a part): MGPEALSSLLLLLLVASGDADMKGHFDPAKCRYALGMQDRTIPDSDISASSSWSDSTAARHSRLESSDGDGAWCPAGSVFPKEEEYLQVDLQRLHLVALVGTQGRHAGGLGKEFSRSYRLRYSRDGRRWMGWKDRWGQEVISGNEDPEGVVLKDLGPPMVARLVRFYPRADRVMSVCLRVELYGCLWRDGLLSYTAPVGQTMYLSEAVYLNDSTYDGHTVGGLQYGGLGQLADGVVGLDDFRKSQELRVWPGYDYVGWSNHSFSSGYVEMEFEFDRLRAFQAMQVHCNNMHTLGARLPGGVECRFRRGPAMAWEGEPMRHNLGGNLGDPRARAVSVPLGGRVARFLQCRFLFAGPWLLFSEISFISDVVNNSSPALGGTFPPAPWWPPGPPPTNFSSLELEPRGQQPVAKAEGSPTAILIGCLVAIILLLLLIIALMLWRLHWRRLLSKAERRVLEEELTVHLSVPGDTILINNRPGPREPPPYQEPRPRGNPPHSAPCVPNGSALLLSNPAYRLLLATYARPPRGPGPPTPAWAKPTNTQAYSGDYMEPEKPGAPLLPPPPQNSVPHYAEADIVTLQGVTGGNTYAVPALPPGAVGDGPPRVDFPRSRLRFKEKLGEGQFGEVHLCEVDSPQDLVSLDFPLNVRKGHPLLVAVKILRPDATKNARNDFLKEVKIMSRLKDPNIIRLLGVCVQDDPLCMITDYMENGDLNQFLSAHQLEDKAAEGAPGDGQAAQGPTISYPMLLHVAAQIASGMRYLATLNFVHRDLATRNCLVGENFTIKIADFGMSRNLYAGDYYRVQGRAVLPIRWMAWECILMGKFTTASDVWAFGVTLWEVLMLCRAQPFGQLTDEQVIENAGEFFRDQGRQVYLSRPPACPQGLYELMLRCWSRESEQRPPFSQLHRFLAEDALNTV
Sequence of Tyrosine-protein kinase receptor Tie-1 (Homo sapiens) (P35590 whole entry): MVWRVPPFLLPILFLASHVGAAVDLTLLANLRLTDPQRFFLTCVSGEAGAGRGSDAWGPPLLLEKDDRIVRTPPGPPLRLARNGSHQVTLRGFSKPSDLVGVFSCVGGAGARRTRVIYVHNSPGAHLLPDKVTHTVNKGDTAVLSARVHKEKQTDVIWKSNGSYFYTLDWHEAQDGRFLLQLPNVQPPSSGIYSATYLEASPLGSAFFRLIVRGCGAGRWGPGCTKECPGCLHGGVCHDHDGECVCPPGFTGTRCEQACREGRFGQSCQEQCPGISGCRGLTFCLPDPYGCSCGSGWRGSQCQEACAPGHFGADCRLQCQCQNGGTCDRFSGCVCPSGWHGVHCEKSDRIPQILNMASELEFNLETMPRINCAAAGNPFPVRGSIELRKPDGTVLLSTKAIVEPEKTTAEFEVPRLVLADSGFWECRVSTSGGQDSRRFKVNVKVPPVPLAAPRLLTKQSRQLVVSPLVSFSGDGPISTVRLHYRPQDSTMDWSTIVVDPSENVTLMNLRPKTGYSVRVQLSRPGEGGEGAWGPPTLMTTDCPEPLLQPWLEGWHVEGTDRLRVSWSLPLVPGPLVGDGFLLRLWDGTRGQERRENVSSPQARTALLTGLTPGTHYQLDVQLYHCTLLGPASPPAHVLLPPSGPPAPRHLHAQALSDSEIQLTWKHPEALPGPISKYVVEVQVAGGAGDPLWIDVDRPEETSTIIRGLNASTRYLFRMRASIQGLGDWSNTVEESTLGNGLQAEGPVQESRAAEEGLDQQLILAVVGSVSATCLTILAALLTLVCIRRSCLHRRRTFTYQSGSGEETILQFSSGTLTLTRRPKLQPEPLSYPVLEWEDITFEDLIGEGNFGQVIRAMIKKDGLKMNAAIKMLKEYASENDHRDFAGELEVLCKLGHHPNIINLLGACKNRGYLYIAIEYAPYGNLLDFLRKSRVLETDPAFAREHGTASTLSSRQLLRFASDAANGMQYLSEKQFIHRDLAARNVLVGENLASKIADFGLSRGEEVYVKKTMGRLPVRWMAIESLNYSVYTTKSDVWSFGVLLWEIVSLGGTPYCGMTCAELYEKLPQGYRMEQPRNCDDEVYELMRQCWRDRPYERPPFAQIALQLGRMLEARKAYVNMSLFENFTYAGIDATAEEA

As for `O=C(CCCn1[se]c2ccccc2c1=O)N[C@@H]1O[C@H](CO)[C@@H](O)[C@H](O)[C@H]1O`, the inhibition result in the test with MDA231 and in the test with MDA-MB-231 [7] was “inactive” in each case. Further, the inhibition in test [1], in test [2], in test [3], in [5], in test [6] and in [8] was 0% each time. Besides, the inhibition in test [9], in test [10], in [11], in [12], in [13] and in [14] was 0% each time. In test [16], this compound gave an inhibition of 0%. In addition, the Activity in test [4] is listed as 50%. Moreover, in the test on MDA-MB-231 [15], the outcome was inactive.
With `O=c1c2ccccc2[se]n1-c1ccccc1` [EBSELEN], the inhibition in test [1], in test [2], in test [3], in [5], in [6] and in test [8] was 0% each time. Also, the inhibition in test [9], in test [10], in [11], in [12], in [13] and in test [14] was 0% throughout. In test [16], the inhibition is 0%.
Regarding `CC(=O)OC[C@H]1O[C@@H](NC(=O)CCCn2[se]c3ccccc3c2=O)[C@H](OC(C)=O)[C@@H](OC(C)=O)[C@@H]1OC(C)=O`, the inhibition entry in the test on MDA231 and in the test with MDA-MB-231 [7] was “inactive” in each case. Moreover, the inhibition in test [1], in test [2], in [3], in test [5], in [6] and in test [8] was 0% each time. For the same compound, the inhibition in test [9], in [10], in test [11], in test [12], in test [13] and in [14] was 0% throughout. Besides, the inhibition in test [16] is 0%. In [4], this compound displayed an Activity of 50%. In addition, the outcome in the test on MDA-MB-231 [15] was inactive.
As to `CC(=O)OC[C@H]1O[C@@H](O[C@H]2[C@H](OC(C)=O)[C@@H](OC(C)=O)[C@H](n3[se]c4ccccc4c3=O)O[C@@H]2COC(C)=O)[C@H](OC(C)=O)[C@@H](OC(C)=O)[C@H]1OC(C)=O`, the inhibition entry with MDA231 and in the test on MDA-MB-231 [7] was “inactive” in each case. Further, the inhibition in [1], in test [2], in test [3], in test [5], in [6] and in test [8] was 0% in each case. Besides, the inhibition in [9] is 1%; in test [10], 0%; in test [11], 0%; in test [12], 0%; in test [13], 0%; in test [14] it was 0%. In test [16], this compound yielded an inhibition of 0%. Also, in test [4], the Activity is recorded as 50%. Besides, the result in the test on MDA-MB-231 [15] was inactive.

Source of the values: ChEMBL document CHEMBL1938284, “Synthesis and biological activity of novel organoselenium derivatives targeting multiple kinases and capable of inhibiting cancer progression to metastases” (Eur J Med Chem, 2012).
